Consider eleven molecules from ChEMBL document CHEMBL1137851, “2-Substituted benzoxazinone analogues as anti-human coronavirus (anti-HCoV) and ICAM-1 expression inhibition agents” (Bioorg Med Chem Lett, 2004).

Converted amounts (≈) assume the structure as drawn. Numbered stars: 1 amine (or outer) side, 2 acyl side, 3 side chain; on linkers, the order of the positions; unused ones are H or OH. Bridge positions count the residues as written; N and C are the ends. Square brackets hold non-standard residues; d marks the D form. Peptide text beside a SMILES is read from it. I, II: the chains in the order shown. Actinocin(1to9) = Cc1c2oc3c(C)ccc(C(=O)[*:2])c3nc-2c(C(=O)[*:1])c(N)c1=O; NMeV = CN[C@H](C(=O)O)C(C)C; Sar = CNCC(=O)O

Test [1] can be described thus: Effective dose for inhibition of intercellular adhesion molecule 1 (ICAM 1) expression. Format: functional.
Test [2] deals with MRC5. As to the kind of experiment: inhibitory concentration against anti-human coronavirus (HCoV) was determined in MRC-5 cells (human fibroblasts). Format: functional, cell-based. Summed up: (§1)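 MRC-5 human fibroblasts (1.0×10^5 cells/mL in 3% FBS-DMEM) seeded and held 24 h at 37 °C, then infected with HCoV strain 229E at 20 TCID₅₀/well for 2 h at 37 °C. Compound added afterwards at various concentrations, in triplicate. Cell viability read by XTT after 4 days at 37 °C. Actinomycin D served as positive control.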

Test [3] has as its system MRC5. The test can be described thus: inhibitory concentration against anti-human coronavirus (HCoV) was determined in MRC-5 cells (human fibroblasts); Inactive. Format: functional, cell-based. Summed up: as §1

Regarding `COc1cccc2c(=O)oc(-c3ccc(Cl)cc3)nc12`, the ED50 in test [1] was determined as 0.5 µg/mL (≈ 1.74 µM). This molecule displayed an IC50 in the test on MRC5 [2] of 7.59 µg/mL (≈ 26.4 µM).

In the test on MRC5 [2], `COc1cccc2c(=O)oc(-c3ccccc3)nc12` came in with a 50% inhibitory concentration (IC50) of 6.83 µg/mL (≈ 27 µM). On to `COc1cccc2c(=O)oc(-c3ccccc3Br)nc12`, for which, in the test with MRC5 [3], the IC50 result is recorded as “Not Active”. As to `COc1cccc2c(=O)oc(-c3ccccc3Cl)nc12`, the IC50 in the test on MRC5 [2] worked out at 5.79 µg/mL (≈ 20.1 µM). Regarding `O=c1oc(-c2ccccc2Br)nc2c1ccc1ccccc12`, in the test on MRC5 [3], the IC50 result was “Not Active”. In the case of `COc1cccc2c(=O)oc(-c3ccc(Br)cc3)nc12`, in test [1], the ED50 turned out to be 1 µg/mL (≈ 3.01 µM). This molecule displayed an IC50 in the test on MRC5 [2] of 6.08 µg/mL (≈ 18.3 µM). Regarding `O=c1oc(-c2ccccc2Cl)nc2c1ccc1ccccc12`, the IC50 entry with MRC5 [3] is on record as “Not Active”. In the case of `COc1cccc2c(=O)oc(-c3cccc(Cl)c3)nc12`, the IC50 in the test with MRC5 [2] was 5.06 µg/mL (≈ 17.6 µM). On to `O=c1oc(-c2ccccc2F)nc2c1ccc1ccccc12`, for which the IC50 result with MRC5 [3] is on record as “Not Active”.

As to `COc1cccc2c(=O)oc(-c3ccccc3F)nc12`, the IC50 in the test on MRC5 [2] was determined as 1.92 µg/mL (≈ 7.08 µM). `Cc1c2oc3c(C)ccc(C(=O)N[C@@H]4C(=O)N[C@H](C(C)C)C(=O)N5CCC[C@H]5C(=O)N(C)CC(=O)N(C)[C@@H](C(C)C)C(=O)O[C@@H]4C)c3nc-2c(C(=O)N[C@@H]2C(=O)N[C@H](C(C)C)C(=O)N3CCC[C@H]3C(=O)N(C)CC(=O)N(C)[C@@H](C(C)C)C(=O)O[C@@H]2C)c(N)c1=O` [DACTINOMYCIN] (I: T[dV]P[Sar][NMeV] / II: T[dV]P[Sar][NMeV]; ester I:1-I:C, II:1-II:C; linker I:N-II:N via Actinocin(1to9)) gave an IC50 in the test on MRC5 [2] of 0.02 µg/mL (≈ 0.0159 µM).

Usually IC50 stands for the point on the concentration scale where inhibition reaches its midpoint. Low values mean greater potency in that assay, high ones weaker potency in that assay.
